In the library only some 1.2% were active in any assay of this set; here they are far more common.
Efa HMGR inh = blocks class II HMG-CoA reductase of Enterococcus faecalis | purified E. faecalis HMGR, NADPH absorbance 340 nm kinetic | 190,000 compounds, 0.41% hits | inhibition, % at 10 µM;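 active = inhibition above a set limit, the median over all tested compounds plus 3 SD, cut at about 9.5% in these data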;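 note: enzyme runs in reverse so mevalonate oxidation gives rising NADPH absorbance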
TNAP inh noacc = blocks human TNAP activity with no phosphate acceptor present. inhibition, % at 20 µM. 200,000 compounds, 0.26% hits. purified TNAP, CDP-star luminescence, 30 min;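 active = tissue-nonspecific alkaline phosphatase inhibition above about 50% at 20 µM in the single-dose screen, limit read from the data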
Target sequence (P05186 whole entry, looked up): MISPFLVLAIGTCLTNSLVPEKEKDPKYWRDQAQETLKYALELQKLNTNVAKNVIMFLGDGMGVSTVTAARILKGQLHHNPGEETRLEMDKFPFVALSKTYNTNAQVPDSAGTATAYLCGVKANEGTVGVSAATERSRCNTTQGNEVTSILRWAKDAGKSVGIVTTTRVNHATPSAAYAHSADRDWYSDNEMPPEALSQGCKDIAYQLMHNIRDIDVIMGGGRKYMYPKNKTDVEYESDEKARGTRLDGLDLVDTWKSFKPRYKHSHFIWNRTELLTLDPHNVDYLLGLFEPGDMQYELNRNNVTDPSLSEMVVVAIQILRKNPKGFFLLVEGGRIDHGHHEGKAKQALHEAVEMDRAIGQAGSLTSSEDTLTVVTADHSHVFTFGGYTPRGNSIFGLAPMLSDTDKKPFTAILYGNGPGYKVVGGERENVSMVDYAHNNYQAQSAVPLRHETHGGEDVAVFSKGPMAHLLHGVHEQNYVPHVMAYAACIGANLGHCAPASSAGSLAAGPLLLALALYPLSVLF
INS promoter inh = TRM-6 insulin promoter activity inhibition. 130,000 compounds, 0.9% hits. TRM-6 cells (human fetal islet line), insulin promoter-eGFP reporter, imaging; reporter expression induced with tamoxifen. inhibition, % at 2 µM. AID 1273;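 active = inhibition above the mean plus 3 SD, with well images judged a real hit on visual review, cut at about 60% in these data, passing the limit was not always enough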
TNAP act hi DEA = increases human TNAP activity under high phosphate acceptor concentration; P05186; purified TNAP, CDP-star luminescence, 1 M DEA, 30 min; active compounds read high; 0 = EDTA background, 1 = DMSO-only activity; activation factor at 20 µM; 200,000 tested, under 10 active;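 active = activation factor at least 2 at 20 µM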
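Control set: EDTA negative control, DMSO positive control / Assay system: human TNAP / Quantity: TNAP 1/800 final / Evaluation: TNAP activation factor scaled between EDTA and DMSO control wells / Measured by: luminescent substrate turnover signal / Compound dosing: one dose, 20 µM / Times: 30 min enzyme reaction at room temperature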
TNAP inh hiacc = inhibitors of human TNAP at high phosphate acceptor concentration | P05186 | purified TNAP, CDP-star luminescence, 1 M DEA | inhibition, % at 20 µM | 200,000 compounds, 0.03% hits;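 active = over 50% inhibition of tissue-nonspecific alkaline phosphatase at 20 µM in the single-dose screen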
Hits are given with their value; 0 = inactive; - = no result shown.

SMILES	Efa HMGR inh	TNAP inh noacc	INS promoter inh	TNAP act hi DEA	TNAP inh hiacc
CCc1ccccc1NC(=O)c1ccc([N+](=O)[O-])s1	0	0	0	0	0
Cc1ccc(C(=O)Nc2cccc(C(=O)O)c2)cc1	0	0	0	0	0
COC(=O)c1cc(-c2ccc(OC)c(OC)c2)n[nH]1	0	0	0	0	0
CN(C)CCCNC1=CC(=O)CC(c2ccccc2)C1 (stereo unspecified)	0	0	83	0	0
C=CCc1c(C)[nH]c2ccc(C)cc2c1=O	0	0	0	0	0
Cn1c(SCC(=O)N2CCCC2=O)nnc1-c1ccccc1F	19	0	0	0	0
O=C(c1ccc(S(=O)(=O)c2ccccc2Cl)c([N+](=O)[O-])c1)N1CCCCCC1	0	0	0	0	0
NS(=O)(=O)c1ccc(CNC(=O)/C=C/c2ccccc2[N+](=O)[O-])cc1	0	62	0	0	0
COc1cccc(NC(=O)CSCC(=O)Nc2ccccc2)c1	0	0	0	0	0
O=C(NN1S(=O)(=O)c2ccccc2S1(=O)=O)c1ccc(Br)cc1	16	0	0	0	0
O=c1c2c(nc3nc(Cc4ccccc4)[nH]n13)CCC2	0	0	92	0	0
COC(=O)C1=C(C)NC(=O)/C1=C\c1cc(C)n(-c2ccccc2C)c1C	0	0	71	0	0
Cc1cccc(NC(=O)c2ccc(-c3ccccc3[N+](=O)[O-])o2)c1	10	0	-	0	0
COc1ccccc1C(=O)NCCn1cc(SCC(=O)Nc2cc(C)on2)c2ccccc21	13	0	0	0	0
COc1cc(NC(=O)c2cc3nc(-c4ccccc4)cc(-c4ccccc4)n3n2)cc(OC)c1OC	17	0	-	0	0
CCOC(=O)N1CCN(C(=O)CSc2ccc(-c3ccccc3)nn2)CC1	0	0	0	0	0
O=C(c1cc2ccccc2oc1=O)N1CCN(c2ccccn2)CC1	0	0	-	0	0
O=C(NC(Cc1ccc2c(c1)OCO2)C(=O)N1CCCC1C(=O)O)c1ccccc1 (stereo unspecified)	0	0	87	0	0
COc1ccc(NC(=O)C(c2ccc(OC)cc2)N(C)C(=O)CNC(C)=O)cc1 (stereo unspecified)	0	0	77	0	0
Cc1c(Cl)cccc1NC(=S)N1CCN(Cc2ccc3c(c2)OCO3)CC1	0	0	0	0	0
CCN(CCO)c1ncnc2c1sc1nc(CC(C)C)c3c(c12)CC(C)(C)OC3	9.7	0	0	0	0
O=C(O)CCCCCn1c(SCC(=O)c2ccc(O)c(O)c2)nc2ccsc2c1=O	13	94	0	0	0
COc1ccc(C2=C(N)c3ccccc3C2=O)cc1	0	0	71	0	0
COC(=O)c1cc(=O)n(Cc2cccs2)c(=Nc2ccc(F)cc2)s1	0	0	-	0	0
CCCC(C(=O)Nc1nccs1)c1ccccc1 (stereo unspecified)	0	0	0	0	0
SMILES	Efa HMGR inh	TNAP inh noacc	INS promoter inh	TNAP act hi DEA	TNAP inh hiacc
O=C1COc2ccc(C(=O)COC(=O)CCSc3ccc(Cl)cc3)cc2N1	0	0	-	0	0
COc1ccc(-c2c(N)n[nH]c2C)cc1OC	15	0	-	0	0
C=CCC1C=C(C)CC(CC=C)N1 (stereo unspecified)	13	0	0	0	0
Cc1[nH]nc(-c2ccc(OCc3cnn(-c4ccccc4)c3)c(C)c2O)c1Oc1ccccc1	0	0	0	0	0
C1CCC(C(CC2CCCCN2)C2CCCCC2)CC1 (stereo unspecified)	10	0	0	0	0
COC(=O)c1c([N+](=O)[O-])c(OC)c(OC)c(OC)c1[N+](=O)[O-]	0	0	0	0	0
c1ccc(OCCOCCSc2ncccn2)cc1	0	0	81	0	0
CCOC(=O)N1CCN(C(=O)CSc2ccc(-c3ccncc3)nn2)CC1	0	0	75	0	0
CCCn1c(CCc2ccccc2)nnc1SCC(=O)N1CCOCC1	0	0	78	0	0
COc1ccc2ccccc2c1CN1CCN(Cc2ccccc2)CC1	0	0	78	0	0
CCCNC(=O)Nc1ccc(NC(C)=O)cc1	0	0	-	0	0
O=C(COCc1nc2ccccc2c(=O)[nH]1)NCC1CCCCC1	15	0	0	0	0
CC(C)CSc1n[nH]c(N)n1	0	50	-	0	0
N=c1c2c(-c3ccccc3)c(-c3ccccc3)n(Cc3ccco3)c2ncn1CCCn1ccnc1	0	0	0	0	0
C/C(=N\NC(=O)c1nonc1N)c1cccs1	0	0	0	0	0
COc1ccccc1/C=C/C=N/NC(=O)c1ccc2nc[nH]c2c1	0	0	0	0	0
c1ccc(Nc2nc3ccccc3o2)cc1	0	0	68	0	0
COc1cccc(-n2cnc3sc(C)c(C)c3c2=O)c1	0	0	0	0	0
COc1ccc(C(=O)OCC(=O)NCCN2C(=O)CSC2=O)cc1	0	0	0	0	0
O=C(COC(=O)C12CC3CC(CC(C3)C1)C2)Nc1ncc(Cl)cc1Cl	0	0	0	0	0
O=C(CC1CS(=O)(=O)CC1CC(=O)Oc1ccccc1F)Oc1ccccc1F (stereo unspecified)	0	0	0	0	0
CC(=O)Nc1ccc(NC(=O)C(C)OC(=O)CNS(=O)(=O)c2cccc(Cl)c2)cc1 (stereo unspecified)	0	0	-	0	0
CCC(=O)Nc1nnc(C(C)(C)C)s1	0	0	0	0	0
COc1ccc(CNC(=O)C(NC(C)=O)C(=O)Nc2ccc(C(C)C)cc2)cc1 (stereo unspecified)	12	0	-	0	0
COc1ccc(-c2ccc(SCC(=O)c3ccccc3)nn2)cc1OC	11	0	-	0	0
SMILES	Efa HMGR inh	TNAP inh noacc	INS promoter inh	TNAP act hi DEA	TNAP inh hiacc
Cc1cccc(C(=O)NN2S(=O)(=O)c3ccccc3S2(=O)=O)c1	0	0	0	0	0
Cc1[nH]n(S(=O)(=O)Cc2ccccc2)c(=O)c1N=Nc1ccccc1Cl	10	0	0	0	0
CC(=O)c1c(O)c2ccccc2n(C)c1=O	0	0	-	0	0
CCCCn1c(SCC(=O)c2ccc(O)c(O)c2)nc2ccsc2c1=O	0	96	-	0	0
Cc1ccc(CNC(=O)c2ccc(-n3cccc3)cc2)cc1	0	0	100	0	0
CCOCCCNc1nc2ccccc2[nH]1	0	0	0	0	0
COc1cccc(NC(=O)c2oc3ccccc3c2NC(=O)C2CC2)c1	0	0	0	0	0
Cc1ccc(-c2cc(C(=O)N/N=C/c3ccco3)n[nH]2)s1	0	68	-	0	0
COc1ccccc1CN1CCNC(=O)C1CC(=O)N(C)Cc1ccon1 (stereo unspecified)	0	0	-	0	0
Cc1ccc(-c2ccc(SCC(=O)c3ccccc3)nn2)cc1	0	0	-	0	0
COCCN1C(=O)c2ccccc2C(C(=O)NCCN(C)C)C1c1ccc(F)cc1 (stereo unspecified)	0	0	79	0	0
CCOc1cc(-n2nc(C)c(C#N)c2N)nc(SC)n1	0	0	76	0	0
